hiPSC survival: enhancers of single-cell hiPSC survival, primary screen, ATPlite luminescence | 100% = ROCK inhibitor wells, 0% = DMSO | survival enhancement, % at 20 µM | 360,000 tested, 0.044% active | AID 602274, 2012; in the data active means survival enhancement above about 18%;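 further: cells exposed to compounds for 16 hours before the ATP read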
Cardio protect: cardioprotection against H2O2-induced cell death, primary screen, uHTS, H9c2 cells, ATPLite luminescence. H9c2 cardiomyocytes, H2O2 injury protection, 2 h. protection from H2O2 cell death, % at 20 µM. 360,000 tested, 0.63% active;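 active means compounds giving at least 50% protection of heart cells from peroxide-induced death in the single-dose screen, raw or plate-pattern-corrected value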;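 further: 0% = DMSO wells with peroxide and 100% = DMSO wells without peroxide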
CHOP inh: inhibitors of CHOP promoter induction, primary screen, cell-based, unfolded protein response, luciferase reporter. inhibition, % at 10 µM. CHO-K1 CHOP-promoter luciferase, tunicamycin-induced, 15-18 h. 220,000 tested, 3.8% active;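 active means compounds that reduced the stress-induced luciferase reporter signal by more than about 70% of percent inhibition, limit read from the data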;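 further: 0% = tunicamycin plus vehicle and 100% = wells without tunicamycin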
UPR CHOP act: activators of apoptotic CHOP UPR arm, primary screen, cell-based, CHO-CHOP luciferase reporter, luminescence, uHTS. UPR activation; percent of tunicamycin response over DMSO baseline. 330,000 tested, 0.34% active. activation, % at 10 µM;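 active means at 10 µM dose, activation of 40% or more, normalized to positive control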;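 further: 100% = tunicamycin at 10 µg/mL and 0% = DMSO alone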
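Evaluation: % reporter activation, DMSO baseline versus tunicamycin full activation; System: CHO-CHOP luciferase reporter cell line; Input: 500 cells/well; Incubation: 6 h compound treatment, 37 °C; Measured by: Steady-Glo luciferase luminescence; Dosing: one dose, 10 µM in 0.5% DMSO; Buffer or medium: F12 medium, 10% FBS; Benchmarks: positive tunicamycin 10 µg/mL, negative DMSO alone.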
UPR XBP1 act: activators of adaptive XBP1 UPR arm, primary screen, cell-based, CHO-XBP1 luciferase reporter, luminescence, uHTS | IRE1-XBP1 UPR activation; percent of tunicamycin response, DMSO as zero | activation, % at 20 µM | 330,000 tested, 0.33% active;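 active means versus positive control, 20 µM dose yields 30% or more activation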;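 further: 100% = tunicamycin at 10 µg/mL and 0% = DMSO only wells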
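Material: CHO-XBP1 cells stably carrying IRE1-XBP1-driven luciferase reporter / Amount: 1000 cells per well / Compound: 20 µM, 1% DMSO / Times: 6 h treatment, 37 °C / Detection: luciferase luminescence / Measure: % activation of reporter signal versus tunicamycin and DMSO controls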
An asterisk follows results filed as active; . = no result given. This is one part of a sample in which hits are shown more often than they occur.

SMILES | hiPSC survival | Cardio protect | CHOP inh | UPR CHOP act | UPR XBP1 act
CCCCCc1cc(=O)oc2c(C(CCN(CC)CC)c3cc(OC)c(OC)c(OC)c3)c(OC)cc(OC)c12 (stereo not given) | -4 | -28 | 71* | 3 | 3
CC(=O)CSc1nc2cc3c(cc2cc1C#N)OCCO3 | -1 | -4 | 36 | -5 | -1
COc1ccc(/C=C/C(=O)O)cc1O | -2 | -1 | . | 0 | -2
Oc1ccc(N=Nc2cccc(Cl)c2)cc1C=Nc1ccc(N2CCOCC2)cc1 | -1 | 66* | 65 | . | .
CCOC(=O)[C@]12CCCC=C1N(Cc1cccc3ccccc13)C(=O)[C@H](CC(=O)N1CCC(c3ccccc3)CC1)C2 | -1 | . | . | . | .
CC(CNC(=O)CC[C@H]1O[C@@H](n2ccc(=O)[nH]c2=O)[C@H](O)[C@@H]1O)c1ccccc1 (stereo not given in full) | -2 | 2 | . | . | .
COc1ccc(C2CC(C)(c3ccc(OC)cc3OC)Nc3ccccc3N2)c(OC)c1 (stereo not given) | 0 | -7 | 80* | 2 | 0
Cc1ccccc1NC(=O)Cc1nc(COC(=O)Cc2cccc(C(F)(F)F)c2)cs1 | -2 | -5 | . | . | .
CCOC(=O)CSc1c(-c2ccc(Cl)cc2)[nH]c2ccccc12 | -2 | -13 | 88* | 4 | -3
C=Cc1ccc(N=Cc2c(O)ccc3ccccc23)cc1 | 0 | 46 | . | 4 | 0
CC(C)(C)c1ccc(OCC(=O)Nc2ccc3c4c(cccc24)C(=O)NC3=O)cc1 | 0 | 60* | 32 | . | .
COC(=O)c1ccc(Oc2nc(N3CCCCC3)nc(N3CCOCC3)n2)cc1 | -1 | -6 | 71* | 2 | -5
CCCS(=O)(=O)NC(=O)C1(C)CCCN(C(=O)c2cncc(Br)c2)C1 (stereo not given) | 0 | 0 | . | . | .
CCC[C@@H](CN[C@@H](CNC)C(C)C)NCCCCc1ccccc1 | -6 | -6 | . | -1 | 1
O=NNc1nc2ccccc2n1Cc1ccccc1 | 0 | 72* | . | -2 | -5
Cc1cn([C@H]2C[C@H](O)[C@@H](/C=C/C(=O)NCCN3CCOCC3)O2)c(=O)[nH]c1=O | 2 | 3 | . | . | .
C=CCc1ccccc1OCC(=O)N/N=C/c1ccc(OC(C)=O)cc1OC(C)=O | -1 | 73* | 73* | -3 | 1
O=C(OCc1nnc(-c2ccccc2)o1)c1ccc2c(c1)OCCO2 | -3 | -26 | 76* | 1 | 0
NC(=O)c1nsc(C(=O)N(Cc2ccco2)C(C(=O)NCc2ccccc2)c2ccc(O)cc2)c1N (stereo not given) | 0 | 58* | . | 2 | -5
O=C(/C=C/Nc1ccccc1Br)c1ccccn1 | -6 | -35 | 88* | -11 | -14
O=C(CCC(=O)Nc1ccc(Br)cc1)N/N=C/c1cc([N+](=O)[O-])ccc1O | 0 | 54* | 17 | -1 | -5
O=c1cc(CSc2nc3ccccc3c(=O)[nH]2)c2ccc(O)cc2o1 | 0 | 94* | 10 | . | .
Cn1c(=O)n(CCc2ccccc2)c(=O)c2c1nc1n2CCCN1CCc1ccccc1 | -2 | 106* | 7 | 6 | -5
O=C(O)c1ccc(COc2ccccc2Cl)cc1 | -3 | 0 | -10 | 3 | 0
CC(C)NC(=O)C1(C)CCCN1C(=O)c1ccccc1Br (stereo not given) | -3 | 9 | . | . | .
SMILES | hiPSC survival | Cardio protect | CHOP inh | UPR CHOP act | UPR XBP1 act
COc1ccccc1CC(=O)Nc1ccc(-c2noc(COc3cccc(C)c3C)n2)cc1 | 21* | -17 | 15 | 1 | -3
CN(Cc1ccccc1)C(=O)C1(C)CCN1C(=O)Cc1ccc(Cl)cc1Cl (stereo not given) | 1 | -9 | . | . | .
CSc1nc2ncc3c(n2n1)CC1c2ccccc2CCN1C3=O (stereo not given) | 0 | 59* | 7 | -1 | 0
CC1CCc2c(sc(NC(=O)CSc3nnc(-c4ccccc4)o3)c2C#N)C1 (stereo not given) | 2 | -6 | 74* | 1 | -2
CC(=O)Nc1cncc(-c2cccc(S(C)(=O)=O)c2)n1 | 1 | 2 | . | . | .
COc1cc(-c2cnc3c(NC=O)cc(-c4cccc(NC(C)=O)c4)cn23)cc(OC)c1OC | 0 | 54* | . | . | .
COc1ccc(S(=O)(=O)Cc2ccc(C(=O)N3CCN(c4cccc(C)c4C)CC3)o2)cc1 | 0 | -2 | 71* | -1 | -5
COc1ccc(Cl)cc1S(=O)(=O)N1CCC(C(=O)NC2CC2)CC1 | 0 | -3 | . | 1 | 0
O=C(O)COc1ccccc1/C=N/NC(=O)CSc1nnc(SCc2cccc3ccccc23)s1 | 0 | -2 | 2 | 1 | -2
C/C(=N\NC(=O)Cc1c[nH]c2ccccc12)c1ccc2ccccc2c1 | -1 | -16 | 81* | 0 | -2
CC(C)COc1nc2ccccc2c(=O)n1OCC(=O)O | 2 | 58* | 15 | 1 | -1
CN(C)C(=O)c1cccc(-c2cc(NC=O)c3ncc(-c4ccc(F)cc4)n3c2)c1 | -4 | 27 | . | . | .
COCCNc1nc(Nc2ccccc2Cl)c2sccc2n1 | -3 | -12 | . | . | .
CCC1Cc2[nH][nH]c(=O)c2C(CC)O1 (stereo not given) | -1 | . | . | . | .
CC(C)CC(=O)Nc1nc(-c2ccc(S(=O)(=O)N3CCOCC3)cc2)cs1 | 0 | -5 | . | 1 | -5
COC(=O)c1ccc(N2CCC(c3cc(-c4ccc(OC)cc4)n[nH]3)CC2)c([N+](=O)[O-])c1 | 1 | -1 | 79* | 5 | 8
Cc1ccc2c(c1)C(=O)C(=O)N2Cc1ccc(F)cc1 | -4 | -2 | . | 1 | 7
O=C(O)C(Cc1ccccc1)N1C(=O)/C(=C/c2cccc3ccccc23)SC1=S (stereo not given) | . | . | 106* | . | .
COc1cc(NC(=O)CN2C(=O)COc3ccccc32)cc(OC)c1 | -1 | -4 | . | . | .
Cc1ccc(NC(=O)COC(=O)Cn2cnc3ccccc32)c(C)c1 | -3 | -3 | . | 2 | 0
Cc1ccc2nc(N3C(=O)C(O)=C(C(=O)c4ccco4)C3c3cccs3)sc2c1 (stereo not given) | 0 | -9 | 94* | 3 | 3
COC(=O)Cc1ccc(NC(=O)c2ccc(C(C)(C)C)cc2)cc1 | -4 | -23 | 72* | -4 | -3
Cc1nn(-c2nc(-c3ccco3)cc(C(F)(F)F)n2)c(C)c1Br | 1 | 0 | 73* | -1 | 2
CCOc1cccc(Nc2cc3n(c(=O)n2)CCc2cc(OC)c(OC)cc2-3)c1 | -1 | 60* | 22 | -1 | 9
S=c1nc(-c2ccco2)[nH][nH]1 | 1 | 23 | 74* | -2 | 0
COCCCn1c2nc3ccccc3nc2c2c(=O)n(CC3CCCO3)cnc21 (stereo not given) | 3 | 1 | 10 | 1 | 1
CC(=O)Nc1ccc(S(=O)(=O)NCc2ccc(C)cc2)cc1 | -3 | -7 | 76* | -1 | 0
CCn1cc(C(=O)O)c(=O)c2cc3c(cc21)OCO3 | . | . | -7 | 1 | -5

Source: PubChem BioAssay (several laboratories)
